Sampled rows, rich in hits. Any-hit rate of the full collection: about 1.9%.
NPY1 pot ag: NPY-Y1 receptor potentiators or agonists, primary screen, cell-based; Neuropeptide Y receptor type 1 (Homo sapiens), P25929; NPY-Y1 expressing cells, potentiator/agonist activation; activation, % at 3.6 µM; 0.37% of 220,000 active; AID 1304, 2008; in the data active = activation above about 33%, passing the limit was not always enough;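 note: cells stimulated with NPY at EC10 then isoproterenol at EC100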
Target sequence (P25929 whole entry, looked up): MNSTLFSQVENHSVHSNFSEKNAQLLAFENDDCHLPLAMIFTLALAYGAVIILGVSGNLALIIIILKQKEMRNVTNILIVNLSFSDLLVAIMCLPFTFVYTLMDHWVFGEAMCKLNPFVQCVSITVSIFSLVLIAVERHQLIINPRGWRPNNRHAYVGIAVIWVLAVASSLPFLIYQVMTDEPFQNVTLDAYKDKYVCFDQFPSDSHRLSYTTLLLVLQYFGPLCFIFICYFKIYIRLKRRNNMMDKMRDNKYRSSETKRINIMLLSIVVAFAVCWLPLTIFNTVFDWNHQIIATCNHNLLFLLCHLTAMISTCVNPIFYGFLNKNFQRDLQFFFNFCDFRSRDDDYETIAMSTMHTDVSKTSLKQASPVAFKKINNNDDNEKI
NPY2 pot ag: NPY-Y2 potentiators or agonists, primary screen, cell-based | Neuropeptide Y receptor type 2 (Homo sapiens), P49146 | cells expressing NPY-Y2, potentiator/agonist read-out | activation, % at 3.6 µM | 0.45% of 220,000 active; in the data active = activation above about 27%;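 note: cells stimulated with NPY near EC25 plus isoproterenol at EC100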
NPY-Y2 antag: NPY-Y2 receptor antagonists, primary screen, cell-based; inhibition, % at 2.7 µM; NPY-Y2 expressing cells, antagonist mode; Neuropeptide Y receptor type 2 (Homo sapiens), P49146; 0.99% of 140,000 active
NPY-Y1 antag: NPY-Y1 receptor antagonists, primary screen, cell-based. Neuropeptide Y receptor type 1 (Homo sapiens), P25929. HEK293-CNG Y1 cells, membrane potential fluorescence; NPY at EC95, then isoproterenol. inhibition, % at 3.6 µM. 1% of 200,000 active;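 active = inhibition above the campaign mean inhibition of all tested compounds plus 3 SD, cut at about 20% in these data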
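System: HEK293 cells with Y1 receptor plus CNG channel / Probe or stimulus: NPY 25 nM then isoproterenol 1 µM plus Ro 20-1724 25 µM / Compound: one concentration, 3.6 µM, in 0.4% DMSO / Schedule: compound incubation 1 h at room temperature, readout 45 min post-stimulation / Measured by: membrane potential fluorescence / Read-out: % inhibition of NPY effect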
NPY1 antag conf: NPY-Y1 receptor antagonists, retest of hits, confirmation, HEK293-CNG cells, membrane potential fluorescence, triplicate | shares compounds with NPY-Y1 antag | inhibition, % at 3.6 µM | cAMP; NPY challenge against isoproterenol-raised cAMP | 21% of 1,200 active | AID 1254, 2008; in the data active = inhibition above about 20%
NPY-Y2 antag ct: NPY-Y2 receptor antagonists, selectivity check, confirmation, counter-screen for NPY-Y1 antagonist project, HEK293-CNG cells, membrane potential fluorescence, triplicate | shares compounds with NPY-Y1 antag | antagonism; cells given NPY, then isoproterenol | inhibition, % at 3.6 µM | AID 1255, 2008 | 28% of 1,200 active
A number is an active result; i = inactive; nt = no result shown. Cut-off read from the data, not from the text of the source, unless noted: active = inhibition above about 17%; inactive = the rest.

SMILES	NPY1 pot ag	NPY2 pot ag	NPY-Y2 antag	NPY-Y1 antag	NPY1 antag conf	NPY-Y2 antag ct
COC(/C=C/Nc1ccc(OC)cc1)=C(C#N)C#N	i	i	i	40	i	i
COc1ccccc1OC(=O)c1cc(Cl)nc2ccccc12	i	i	i	20.6	i	17.1
COc1ccc(/C=C/CN2CCC(CO)(Cc3ccccc3Cl)CC2)cc1	i	i	nt	30	i	18
Cn1c(=O)c(C(=O)COc2ccc(F)cc2Cl)c(N)n(Cc2ccccc2)c1=O	i	i	nt	31.7	i	55.2
N/C(Cc1ccc(Cl)cc1)=N\OC(=O)Cc1ccc([N+](=O)[O-])cc1	i	i	i	i	nt	nt
CCc1cccc(CC)c1NC(=O)CN1CC(C)SC1=NC1CCCCC1 (stereo not given)	i	i	i	34	34	17
O=C(NCCSCc1ccccc1)c1ccc(C2SCC(=O)N2Cc2ccccc2)cc1 (stereo not given)	i	i	i	i	nt	nt
COc1ccc2nc(SC(C(=O)c3ccccc3)c3ccccc3)nc(C)c2c1 (stereo not given)	i	i	i	39.5	26.7	35.0
Nc1c(-c2n[nH]c(=S)n2-c2ccc(Cl)cc2Cl)cnn1-c1ccccc1	i	i	nt	nt	nt	nt
CN(C)/C=C(\c1cnc(Cl)s1)S(=O)(=O)c1ccccc1	i	i	nt	i	nt	nt
CCCCNS(=O)(=O)c1ccc2c(c1)oc(=O)n2CC(=O)OCC	i	i	i	i	nt	nt
CCOC(=O)c1cnn(-c2nc(-c3ccccc3)cs2)c1C(F)(F)F	i	i	i	20	i	i
CC1=CC(C)(C)N(C(=O)c2ccccc2)c2ccc(C)cc21	i	i	i	i	nt	nt
O=C(OCc1ccccc1)C1=NNC2C(=O)N(Cc3ccccc3)C(=O)C12 (stereo not given)	i	i	nt	i	nt	nt
Cn1cc(CN2C[C@H]3CC[C@H]2C3)c(-c2ccccc2F)n1	i	i	nt	i	nt	nt
COc1ccccc1NC(=O)CSc1nc(N)c(-c2ccccc2)c(=O)[nH]1	i	i	nt	74	55	68
CCCCNCCOc1ccccc1-c1ccccc1	i	i	i	30	i	i
CCOc1ccccc1NC(=O)C(NCC1(N2CCCCC2)CCCCC1)c1ccccc1 (stereo not given)	i	i	nt	33.8	30.9	29.9
COc1ccc(OC)c(C(c2nnnn2C2CCCC2)N2CCN(c3ccccc3F)CC2)c1 (stereo not given)	i	i	i	22	i	i
CCCCC12CN3CC(C)(CN(C1)C31C(=O)N(C)c3ccc(C)cc31)C2=O (stereo not given)	i	i	i	20.8	i	i
O=C(CSCc1ccccc1)Nc1ccc2c(c1)OCO2	i	i	i	i	nt	nt
COc1ccc(C(=O)N2CCn3c2nc2ccccc23)cc1	i	i	nt	i	nt	nt
COC(=O)CNC(=O)C12CC3CC(C1)CC(c1ccc(C)cc1)(C3)C2	i	i	nt	i	nt	nt
CCN1CCN(c2oc(COc3ccc(Cl)cc3)nc2C#N)CC1	i	i	nt	nt	nt	nt
CCN1CCc2c(C#N)c(NCc3ccccc3)nc(N(CC)CC)c2C1	i	i	i	34	i	28
SMILES	NPY1 pot ag	NPY2 pot ag	NPY-Y2 antag	NPY-Y1 antag	NPY1 antag conf	NPY-Y2 antag ct
CC(C)CC(c1nnnn1C1CCCCC1)N1CCN(c2ncccn2)CC1 (stereo not given)	i	i	i	i	nt	nt
COC(=O)c1cc2c(ccn2-c2ccc(F)cc2)n1CC(C)C	i	i	i	48	26	22
CCSc1nc(C2CC2)cc(-c2cccs2)c1C#N	i	i	i	22	i	i
CCOC(=O)c1ccc(N2C(=O)c3n[nH]c(C)c3C2c2cccnc2)cc1 (stereo not given)	i	i	i	i	nt	nt
O=C(CN1C(=O)CC(c2ccco2)Sc2ccccc21)NC1CCCCC1 (stereo not given)	i	i	nt	i	nt	nt
OCCN1CCN(CC(O)COc2ccc(C34CC5CC(CC(C5)C3)C4)cc2)CC1 (stereo not given)	i	i	nt	i	nt	nt
S=c1[nH]nc(-c2cccnc2)o1	i	i	i	i	nt	nt
CCCCn1c(SCC(=O)NC(C)CC)nc2ccc(N3CCOCC3)cc2c1=O (stereo not given)	i	i	i	23	i	i
Cc1ccc(C(=O)N/C(=C\c2ccccc2)C(=O)NCc2cccnc2)cc1	i	i	nt	i	nt	nt
COc1ccc(C(=O)CSc2ccc(-c3ccc(C)cc3)nn2)cc1	i	i	i	25.4	i	i
C=CCOC(=O)/C(=C\c1ccc(OC)cc1)NC(=O)c1ccco1	i	i	i	89	i	i
CCN(CC)S(=O)(=O)c1ccc(NC(=O)CSc2nnc(-c3cccc(OC)c3)n2C)cc1	i	i	i	i	nt	nt
Fc1ccc(-c2nn3c(C4COc5ccccc5O4)nnc3s2)cc1 (stereo not given)	i	i	i	21.0	i	i
CCCCN(C)C(=O)c1nc2ccccn2c1CN1CCN(C/C=C/c2ccccc2)CC1	i	i	nt	25.7	i	i
Clc1ccc(OCCN2CCN(c3ncnc4sccc34)CC2)cc1	i	i	i	26	i	20
CCn1c(=O)c(C(=O)CN(C)Cc2cccc(OC)c2OC)c(N)n(Cc2ccccc2)c1=O	i	i	i	i	nt	nt
CCCCN(CCCC)CC(O)COc1ccccc1C(=O)Nc1ccccc1 (stereo not given)	i	i	nt	46	i	18
Cc1cccc(OCc2nc(-c3cccnc3)no2)c1	i	i	i	i	nt	nt
COC(=O)c1ccc(N2CCN(S(=O)(=O)c3ccc4ccccc4c3)CC2)c([N+](=O)[O-])c1	i	i	i	i	nt	nt
CC(C)c1ccc(SCc2noc(C(=O)NCC3CCCO3)c2C(=O)O)cc1 (stereo not given)	i	i	i	24	i	i
Cc1ccc(OCC(=O)Nc2ccccc2N2CCCC2)c(C)c1	i	i	nt	i	nt	nt
c1ccc(-c2ccccc2OCCCCN2CCCCCC2)cc1	i	i	nt	24	i	i
N#CC(C#N)=C(Nc1ccc(F)cc1)SCc1cccc(Br)c1	i	i	i	i	nt	nt
CCOC(=O)N1CCN(CC(O)COC(CC)c2ccccc2)CC1 (stereo not given)	i	i	i	i	nt	nt
S=c1[nH]nc(-c2cccc(Br)c2)o1	i	i	i	24	i	i
c1ccc(CNc2c3c(nc4ncnn24)CCC3)cc1	i	i	nt	nt	nt	nt
COc1ccc(N(C)S(=O)(=O)c2cccc(C(=O)NC3CCCCCC3)c2)cc1	i	i	nt	39	i	i
O=S(=O)(NC1=NCCCCC1)c1ccc2ccccc2c1	i	i	i	i	nt	nt
Cc1ccc2nc(NC(=O)CN(C)S(=O)(=O)c3ccc(Br)s3)sc2c1	i	i	i	i	nt	nt
Cc1ccc(-n2cc(CNCCCn3ccnc3C)c(-c3ccc(F)cc3)n2)cc1	i	i	nt	28.0	25.2	34.6

High-throughput results from PubChem BioAssay.
